# Measurements from different studies.
# Compare with care: the assays were run in different laboratories.
# ABHD6: Monoacylglycerol lipase ABHD6 (ABHD6, Homo sapiens, UniProt Q9BV23)
# Oprm1: Mu-type opioid receptor (Oprm1, Rattus norvegicus, UniProt P33535)
# Signal transducer and activator of transcription 6 SH2: Signal transducer and activator of transcription 6, SH2 (Homo sapiens, UniProt P42226)
# DRD4: D(4) dopamine receptor (DRD4, Homo sapiens, UniProt P21917)
Structure (SMILES),target,assay,setting,IC50 [nM]
CN(C(=O)Oc1nsnc1N1CCCCC1)c1ccc(F)cc1,ABHD6,"enzyme activity, inhibitor, fluorescence",lysate,78
CC(=O)c1c(O)c(C)c(O)c(Cc2c(O)c3c(c(C(=O)/C=C/c4ccccc4)c2O)OC(C)(C)C=C3)c1O,"Protein-glutamine gamma-glutamyltransferase (TGM2, Homo sapiens, UniProt P21980)","enzyme activity, inhibitor",,> 50000
C[C@@H](NC(=O)[C@@H](N)Cc1ccc(O)cc1)C(=O)NCCC(=O)N[C@@H](Cc1ccccc1)C(=O)NNC(=O)[C@H](Cc1ccccc1)NC(=O)CCNC(=O)[C@@H](C)NC(=O)[C@@H](N)Cc1ccc(O)cc1,Oprm1,"ligand displacement, radioligand",,380
O=P(O)(O)Oc1ccccc1OP(=O)(O)O,Signal transducer and activator of transcription 6 SH2,"ligand displacement, FP",,36000
COc1ccccc1OCCNCC(O)COc1cccc2[nH]c3ccccc3c12 (centres unmarked),DRD4,"ligand displacement, radioligand",,20
O=C(COc1ccc2cc(C(=O)Nc3ccccc3)ccc2c1)NCc1ccc(OP(=O)(O)O)c(OP(=O)(O)O)c1,Signal transducer and activator of transcription 6 SH2,"ligand displacement, FP",,7170
CCN(CC)Cc1cc(Nc2ccnc3cc(Cl)ccc23)ccc1O,"Genome polyprotein, protease (Dengue virus type 2, UniProt P14340)","enzyme activity, inhibitor",,≥ 250000
COc1cccc(N(C)C(=O)Oc2nsnc2N2CCCCC2)c1,ABHD6,"enzyme activity, inhibitor, fluorescence",lysate,195
COc1cc2c(cc1OC)C(=O)C(CC1CCN(Cc3ccccc3)CC1)C2 (centres unmarked),DRD4,"ligand displacement, radioligand",,824
CN(C(=O)Oc1nsnc1N1CCCCC1)c1ccc(Cl)cc1,ABHD6,"enzyme activity, inhibitor, fluorescence",lysate,407
C=CCOC(Cn1ccnc1)c1ccc(Cl)cc1Cl (centres unmarked),"Pleiotropic ABC efflux transporter of multiple drugs (PDR5, Saccharomyces cerevisiae S288c, UniProt P33302)","transporter uptake, inhibitor",,60000 to 70000
CN(C(=O)Oc1nsnc1N1CCCCC1)c1cccc(-c2ccccc2)c1,ABHD6,"enzyme activity, inhibitor, fluorescence",lysate,910
C[C@@H](NC(=O)[C@@H](N)Cc1ccc(O)cc1)C(=O)NCC(=O)N[C@H](CC(=O)NNC(=O)C[C@H](Cc1ccccc1)NC(=O)CNC(=O)[C@@H](C)NC(=O)[C@@H](N)Cc1ccc(O)cc1)Cc1ccccc1,Oprm1,"ligand displacement, radioligand",,2.29
C[C@H](N)Cn1ncc2ccc3c(c21)CCCO3,"5-hydroxytryptamine receptor 5A (HTR5A, Homo sapiens, UniProt P47898)","ligand displacement, radioligand",,10800
